Published values collected from several papers.
Each line is one published result; the experiments were not run side by side.
Target: Rhodopsin kinase GRK1 (GRK1, Homo sapiens, UniProt Q15835)
Sequence (Q15835 1-563, as in one of the studies): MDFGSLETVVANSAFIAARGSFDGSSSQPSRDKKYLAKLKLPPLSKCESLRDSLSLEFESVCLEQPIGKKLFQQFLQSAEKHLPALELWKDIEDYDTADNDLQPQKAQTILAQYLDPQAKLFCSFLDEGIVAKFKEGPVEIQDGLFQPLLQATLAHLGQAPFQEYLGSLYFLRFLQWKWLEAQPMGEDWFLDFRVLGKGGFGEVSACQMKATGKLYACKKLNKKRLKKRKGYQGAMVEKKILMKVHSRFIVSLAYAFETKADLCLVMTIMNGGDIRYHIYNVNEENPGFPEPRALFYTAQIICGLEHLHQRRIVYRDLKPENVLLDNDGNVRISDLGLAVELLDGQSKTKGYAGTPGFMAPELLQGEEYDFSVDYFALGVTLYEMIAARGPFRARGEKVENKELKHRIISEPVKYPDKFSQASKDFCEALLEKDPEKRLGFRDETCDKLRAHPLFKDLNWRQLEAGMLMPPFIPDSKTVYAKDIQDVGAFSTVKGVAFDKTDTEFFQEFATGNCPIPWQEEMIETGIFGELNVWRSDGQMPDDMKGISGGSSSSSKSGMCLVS

Structure (SMILES)	read-out	method	concentration	remaining binding [%]
C[C@@]1(Cc2ccc(C#N)cc2)C(=O)N(c2cc(Cl)cc(Cl)c2)c2ncc(C(=O)NC3(c4nc(C5CCC5)no4)CC3)n21	cell-free assay	competition with immobilised ligand	1 µM	100
O=C(NCCCN1CCOCC1)c1ccc(Nc2nccc(-c3cc4ccccc4s3)n2)cc1	binding	competition with immobilised ligand	1 µM	74
FC(F)(F)Oc1cccc(-c2cnc3ccc(-c4ccncc4)nn23)c1	cell-free assay	competition with immobilised ligand	5 µM	38
CCC(=O)N[C@@H]1CC[C@H](C(=O)N(C)c2ccc(-c3nc4ccccc4o3)cc2)C1	cell-free assay	competition with immobilised ligand	1 µM	76
F[C@@H]1CCN(c2nccc(-c3cnn4ncccc34)n2)C1	binding	–	1 µM	100
CC(=O)N1CCC(c2ccc(C(=O)NC3=NCCN3)cc2C(F)(F)F)CC1	cell-free assay	competition with immobilised ligand	1 µM	95
Nc1ncc2c(n1)-c1c([nH]c3ccc(C#CC4CC4)cc13)CCCC2	binding	competition with immobilised ligand	1 µM	90
O=C(NCCCN1CCOCC1)c1ccc(Nc2ncc(Cl)c(-c3ccc(Cl)s3)n2)cc1	binding	competition with immobilised ligand	1 µM	100
CS(=O)(=O)c1cc(C2(NC(=O)c3cncc4c3cnn4-c3ccc(F)cc3)CC2)ccn1	cell-free assay	competition with immobilised ligand	1 µM	87
O=C(Nc1c[nH]nc1C(=O)NC1CCNCC1)c1cc(F)cc(F)c1	binding	competition with immobilised ligand	1 µM	83
N[C@@H]1CCN(c2nccc(-c3cnn4ncccc34)n2)C1	binding	–	1 µM	100
Cc1cnc(Nc2ccc(C(=O)N3CCC(N4CCCC4)CC3)cc2)nc1-c1cc2ccccc2s1	binding	competition with immobilised ligand	1 µM	64
c1cnn2ncc(-c3ccnc(N4CCC45COC5)n3)c2c1	binding	–	1 µM	61
C=CC(=O)N1CCC(C(=O)NCC(=O)N2CCN(c3nc(-c4cnc(N)nc4C(F)F)nc(N4CCOCC4)n3)CC2)CC1	binding	competition with immobilised ligand	1 µM	67
CN([C@@H]1CCc2c(CC(=O)O)c3cc(S(C)(=O)=O)ccc3n2C1)S(=O)(=O)c1ccc(F)cc1	cell-free assay	competition with immobilised ligand	1 µM	70
C[C@H]1CCN(c2nccc(-c3cnn4ncccc34)n2)C1	binding	–	1 µM	74
c1cncc(-c2cccc(Nc3nccc(NC4CCCCC4)n3)c2)c1	binding	competition with immobilised ligand	10 µM	44
CN(C)c1nccc(-c2cnn3ncccc23)n1	binding	–	1 µM	79
COc1cnc(Nc2cccc(S(N)(=O)=O)c2)nc1N1CCN(c2ccccc2)C(=O)C1	binding	competition with immobilised ligand	1 µM	97
